Measured values taken from ChEMBL document CHEMBL4190216, “Asymmetric 1,5-diarylpenta-1,4-dien-3-ones: Antiproliferative activity in prostate epithelial cell models and pharmacokinetic studies” (Eur J Med Chem, 2017).

Key:
LNCaP [1] = assay: Antiproliferative activity against human LNCAP cells assessed as decrease in cell viability after 3 days by WST assay; format: functional, cell-based; details: 72 h
Outline: (§1)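 Cells were seeded at 3,200 per well. PC-3 and LNCaP were grown in RPMI-1640 and DU-145 in EMEM, each with 10% FBS and 1% penicillin/streptomycin, at 37 °C and 5% CO2. Cells were exposed for 3 days to at least five concentrations, with DMSO as vehicle control. WST-1 reagent was then added for 3 h at 37 °C and absorbance read at 430 nm. IC50 came from linear inhibition, averaged over triplicates.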

Rattus norvegicus = assay: Acute toxicity in Sprague-Dawley rat at 10 mg/kg administered via oral gavage; format: organism-based; details: in vivo
Outline: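 Male Sprague-Dawley rats (250–300 g, n = 4) each received a single 10 mg/kg oral gavage dose. The vehicle was 5% DMSO, 40% polyethylene glycol 400 and 55% saline. Blood was drawn from the lateral tail vein at 1, 3, 6 and 24 h for plasma drug levels. Toxicity was scored as observed deaths after dosing.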

[2] = Retention time of the compound; format: physicochemical
VCaP = assay: Antiproliferative activity against human VCaP cells expressing androgen receptor splice variants assessed as decrease in cell viability after 5 days by trypan blue exclusion assay; format: functional, cell-based; details: 120 h
[3] = Plasma concentration in Sprague-Dawley rat at 10 mg/kg administered via oral gavage measured at 3 hrs by HPLC-MS/MS analysis; format: ADME, organism-based
DU-145 [4] = assay: Potency index, ratio of curcumin IC50 to test compound IC50 for human DU145 cells; format: functional
[5] = Cmax in Sprague-Dawley rat at 10 mg/kg administered via oral gavage by HPLC-MS/MS analysis; format: ADME, organism-based; design: dose 10 mg/kg, route oral; details: in vivo
[6] = Tmax in Sprague-Dawley rat at 10 mg/kg administered via oral gavage by HPLC-MS/MS analysis; format: ADME, organism-based; details: in vivo
[7] = Drug metabolism in human liver microsomes assessed as (1Z,4E)-1-(1-ethyl-1H-benzo[d]imidazol-2-yl)-1-hydroxy-5-(2-methyl-4-(trifluoromethyl)thiazol-5-yl)penta-1,4-dien-3-one formation at 10 mM after 60 mins by UHPLC analysis; format: ADME, microsome
Outline: (§2)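 Pooled human liver microsomes in potassium phosphate buffer (pH 7.4) with NADPH solutions A and B were preincubated for 5 min at 37 °C. Compound was then added from a 10 mM stock (3 μL into 300 μL total) and incubated 60 min at 37 °C. Reactions were quenched with an equal volume of methanol and centrifuged (10,000 × g, 4 min, 4 °C). Supernatant went to UHPLC–high-resolution MS for metabolite identification.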

DU-145 [8] = assay: Antiproliferative activity against human DU145 cells assessed as decrease in cell viability after 3 days by WST assay; format: functional, cell-based; details: DU-145, 72 h; outline: as §1
CWR22R = assay: Antiproliferative activity against human 22Rv1 cells expressing androgen receptor splice variants assessed as decrease in cell viability after 5 days by trypan blue exclusion assay; format: functional, cell-based; details: 22Rv1, 120 h
PC-3 [9] = assay: Antiproliferative activity against human PC3 cells assessed as decrease in cell viability after 3 days by WST assay; format: functional, cell-based; details: PC-3, 72 h; outline: as §1
[10] = Plasma concentration in Sprague-Dawley rat at 10 mg/kg administered via oral gavage measured at 6 hrs by HPLC-MS/MS analysis; format: ADME, organism-based
[11] = Antiproliferative activity against human LNCaP95 cells expressing androgen receptor splice variants assessed as decrease in cell viability after 5 days by trypan blue exclusion assay; format: functional, cell-based; details: LNCaP-95, 120 h
LNCaP [12] = assay: Potency index, ratio of curcumin IC50 to test compound IC50 for human LNCAP cells; format: functional
[13] = Plasma concentration in Sprague-Dawley rat at 10 mg/kg administered via oral gavage measured after 1 day by HPLC-MS/MS analysis; format: ADME, organism-based
[14] = Plasma concentration in Sprague-Dawley rat at 10 mg/kg administered via oral gavage measured at 1 hr by HPLC-MS/MS analysis; format: ADME, organism-based
PC-3 [15] = assay: Potency index, ratio of curcumin IC50 to test compound IC50 for human PC3 cells; format: functional
[16] = AUC in Sprague-Dawley rat at 10 mg/kg administered via oral gavage by HPLC-MS/MS analysis; format: ADME, organism-based; details: in vivo
PWR-1E = assay: Antiproliferative activity against human PWR-1E cells expressing androgen receptor and PSA assessed as decrease in cell viability after 3 days by WST assay; format: functional, cell-based; details: 72 h
Outline: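 Non-malignant prostate epithelial PWR-1E (adenovirus 12/SV40-immortalized) was seeded at 5,000 per well. Cells were exposed for 3 days at 37 °C in a CO2 incubator to at least five concentrations, with DMSO as vehicle control. WST-1 reagent was then added for 3 h at 37 °C and absorbance read at 430 nm. IC50 came from linear inhibition, as the mean of triplicate determinations.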

[17] = Drug metabolism in human liver microsomes assessed as (1Z,4E)-5-(1-ethyl-1H-benzo[d]imidazol-2-yl)-1-hydroxy-1-(2-methyl-4-(trifluoromethyl)thiazol-5-yl)penta-1,4-dien-3-one formation at 10 mM after 60 mins by UHPLC analysis; format: ADME, microsome; outline: as §2

SMILES: CCn1c(/C=C/C(=O)/C=C/c2sc(C)nc2C(F)(F)F)nc2ccccc21
- IC50 (LNCaP [1]): 0.25 µM
- Activity (Rattus norvegicus): Non-Toxic
- Retention_time [2]: 5.05 min
- IC50 (VCaP): 1.41 µM
- concentration at 3 h [3]: 982 ng/mL
- Ratio IC50 (DU-145 [4]): 53
- Cmax [5]: 3.25 µM
- Tmax [6]: 6 h
- Drug metabolism [7]: Metabolite_Detected
- IC50 (DU-145 [8]): 0.5 µM
- IC50 (CWR22R): 0.22 µM
- IC50 (PC-3 [9]): 0.23 µM
- concentration at 6 h [10]: 1230 ng/mL
- IC50 [11]: 0.38 µM
- Ratio IC50 (LNCaP [12]): 54
- concentration at 24 h [13]: 314 ng/mL
- concentration at 1 h [14]: 112 ng/mL
- Ratio IC50 (PC-3 [15]): 110
- AUC [16]: 18300 ng·h/mL
- IC50 (PWR-1E): 0.08 µM
- Drug metabolism [17]: Metabolite_Detected
